Test results published in ChEMBL document CHEMBL1132110, “Design and fast synthesis of C-terminal duplicated potent C(2)-symmetric P1/P1'-modified HIV-1 protease inhibitors” (J Med Chem, 1999).

Columns and labels:
MT4 [1] = test: The anti-HIV activity in the presence of MT-4 cells infected mutants HIV-1:M46I,V82F,[…]; assay type: functional; settings: Homo sapiens, read-out: ED50 (the source's name)
Outline: (§1)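 MT4 cells (2 × 10⁴/well) infected with ritonavir-selected mutant HIV-1 (10–50 TCID₅₀/well). Mutants came from passaging cell-free virus under stepwise-increased ritonavir, then one passage without drug; protease gene sequenced. Compounds from 10 mg/mL DMSO stocks diluted in medium. Viability read by XTT after 6 days; ED50 taken as 50% dose.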

MT4 [2] = test: The anti-HIV activity in the presence of MT-4 cells infected mutants HIV-1:V32I,M46I,V82A.; assay type: functional; settings: Homo sapiens, read-out: ED50 (the source's name); outline: as §1
MT4 [3] = test: The anti-HIV activity in the presence of human serum(hs) performed in MT-4 cells with AB+ serum.; assay type: functional; settings: read-out: ED50 (the source's name)
Outline: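 MT4 cells infected with HIV-1 IIIB. Compounds diluted in human AB+ serum were added after 1 h of virus adsorption. Final medium held 50% human serum plus 10% fetal calf serum. Viral replication was read after 6 days as HIV p24 antigen, and the ED50 was derived.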

MT4 [4] = test: The anti-HIV activity was evaluated in MT-4 cells using colorimetric XTT assay. MT-4 cells were infected with HIV-1,IIb (in vitro); assay type: functional; settings: Homo sapiens, read-out: ED50 (the source's name)
Outline: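 MT4 cells (2 × 10⁴ per well) infected with HIV-1 IIIB at 10–50 TCID50/well. Compounds came from 10 mg/mL DMSO stocks, diluted in medium and added to the cells. Viability was read by XTT after 6 days to monitor the cytopathic effect, and the 50% effective dose (ED50) was determined.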

[5] = target: Human immunodeficiency virus type 1 protease (Human immunodeficiency virus 1, UniProt Q72874); test: Inhibitory activity against HIV-1 protease expressed in Escherichia coli
MT4 [6] = test: The anti-HIV activity in the presence of human serum(hs) performed in MT-4 cells iwith AB+ serum.; assay type: functional; settings: read-out: ED50 (the source's name)
Outline: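 MT4 cells infected with HIV-1 IIIB; compounds diluted in human AB+ serum and added after 1 h virus adsorption, final medium 50% human serum plus 10% fetal calf serum. Viral replication measured after 6 days as HIV p24 antigen; ED50 derived.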

Row | SMILES | EC50 (MT4 [1]) [nM] | EC50 (MT4 [2]) [nM] | EC50 (MT4 [3]) [nM] | EC50 (MT4 [4]) [nM] | Ki [5] [nM] | EC50 (MT4 [6]) [nM]
1 | CNC(=O)[C@@H](NC(=O)[C@H](OCc1ccc(-c2ccsc2)cc1)[C@H](O)[C@@H](O)[C@@H](OCc1ccc(-c2ccsc2)cc1)C(=O)N[C@H](C(=O)NC)C(C)C)C(C)C | 200 | 300 | 800 | 40 | – | –
2 | CNC(=O)[C@@H](NC(=O)[C@H](OCc1ccc(-c2ccccn2)cc1)[C@H](O)[C@@H](O)[C@@H](OCc1ccc(-c2ccccn2)cc1)C(=O)N[C@H](C(=O)NC)C(C)C)C(C)C | – | – | 3600 | 800 | 0.6 | –
3 | CNC(=O)[C@@H](NC(=O)[C@H](OCc1ccc(-c2cccc([N+](=O)[O-])c2)cc1)[C@H](O)[C@@H](O)[C@@H](OCc1ccc(-c2cccc([N+](=O)[O-])c2)cc1)C(=O)N[C@H](C(=O)NC)C(C)C)C(C)C | 40 | 1100 | 1100 | 50 | 1.4 | –
4 | CNC(=O)[C@@H](NC(=O)[C@H](OCc1ccc(-c2nccs2)cc1)[C@H](O)[C@@H](O)[C@@H](OCc1ccc(-c2nccs2)cc1)C(=O)N[C@H](C(=O)NC)C(C)C)C(C)C | > 3000 | > 3000 | 400 | 300 | 0.6 | –
5 | CNC(=O)[C@@H](NC(=O)[C@H](OCc1ccc(C2=C(O)C(=O)CCC2)cc1)[C@H](O)[C@@H](O)[C@@H](OCc1ccc(C2=C(O)C(=O)CCC2)cc1)C(=O)N[C@H](C(=O)NC)C(C)C)C(C)C | – | – | 20000 | 3700 | 0.3 | –
6 | CNC(=O)[C@@H](NC(=O)[C@H](OCc1ccccc1)[C@H](O)[C@@H](O)[C@@H](OCc1ccccc1)C(=O)N[C@H](C(=O)NC)C(C)C)C(C)C | 20000 | – | – | 1500 | – | 20000
7 | CNC(=O)[C@@H](NC(=O)[C@H](OCc1ccc(-c2cccnc2)cc1)[C@H](O)[C@@H](O)[C@@H](OCc1ccc(-c2cccnc2)cc1)C(=O)N[C@H](C(=O)NC)C(C)C)C(C)C | > 3000 | > 3000 | 20000 | 2500 | 0.3 | –
8 | CNC(=O)[C@@H](NC(=O)[C@H](OCc1ccc(CCc2ccccc2)cc1)[C@H](O)[C@@H](O)[C@@H](OCc1ccc(CCc2ccccc2)cc1)C(=O)N[C@H](C(=O)NC)C(C)C)C(C)C | – | – | – | 2100 | 3.8 | –
9 | CNC(=O)[C@@H](NC(=O)[C@H](OCc1ccc(Br)cc1)[C@H](O)[C@@H](O)[C@@H](OCc1ccc(Br)cc1)C(=O)N[C@H](C(=O)NC)C(C)C)C(C)C | 1000 | 1200 | 2100 | 800 | 0.3 | –
10 | CNC(=O)[C@@H](NC(=O)[C@H](OCc1ccc(-c2ccccc2)cc1)[C@H](O)[C@@H](O)[C@@H](OCc1ccc(-c2ccccc2)cc1)C(=O)N[C@H](C(=O)NC)C(C)C)C(C)C | 700 | 400 | 800 | 40 | 0.7 | –
11 | CNC(=O)[C@@H](NC(=O)[C@H](OCc1ccc(/C=C/C(=O)OC)cc1)[C@H](O)[C@@H](O)[C@@H](OCc1ccc(/C=C/C(=O)OC)cc1)C(=O)N[C@H](C(=O)NC)C(C)C)C(C)C | – | – | 5700 | 800 | 0.09 | –
12 | CNC(=O)[C@@H](NC(=O)[C@H](OCc1ccc(-c2cccs2)cc1)[C@H](O)[C@@H](O)[C@@H](OCc1ccc(-c2cccs2)cc1)C(=O)N[C@H](C(=O)NC)C(C)C)C(C)C | 200 | 300 | 1000 | 40 | 1.2 | –
